Reference: ChEMBL document CHEMBL1127419, “A comparative molecular field analysis model for 6-arylpyrrolo[2,1-d] [1,5]benzothiazepines binding selectively to the mitochondrial benzodiazepine receptor” (J Med Chem, 1994)

Experiments:
[1] = target: T1, Translocator protein (Rattus norvegicus, UniProt P16257); assay: (§1) Displacement of [3H]-PK 11195 from rat peripheral (mitochondrial) benzodiazepine receptor
Outline: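 Male CD rat (~150 g) cerebral cortex membranes washed in 50 mM phosphate-buffered saline, pH 7.4. 10 mg wet tissue incubated 120 min at 4 °C with 1 nM [3H]PK 11195 and 8–12 drug concentrations. Nonspecific binding defined with 1 μM PK 11195. Filtration, scintillation counting. IC50 by nonlinear curve fitting; triplicate points.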

[2] = target: T1, Translocator protein; assay: as §1; remark: listed apart in the source

T1 sequence (P16257 whole entry, looked up): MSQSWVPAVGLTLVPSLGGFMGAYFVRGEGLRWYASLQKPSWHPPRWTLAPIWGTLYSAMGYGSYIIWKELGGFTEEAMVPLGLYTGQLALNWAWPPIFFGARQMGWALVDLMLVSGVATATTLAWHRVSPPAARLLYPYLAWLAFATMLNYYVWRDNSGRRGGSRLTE

Compound | IC50 [1] [nM] | IC50 [2] [nM]
COc1ccc(C2=C(OC(=O)c3cc(OC)c(OC)c(OC)c3)c3cccn3-c3cc(C(F)(F)F)ccc3S2)cc1 | 100000 | –
CC(=O)OC1=C(c2ccc(Cl)cc2)Sc2ccccc2-n2cccc21 | 30.2 | 30
CN(C)C(=O)OC1=C(c2ccccc2)Sc2c(Cl)cccc2-n2cccc21 | 3.98 | 4
CN(C)C(=O)OC1=C(c2ccccc2F)Sc2ccccc2-n2cccc21 | 30.9 | 31
CC(=O)OC1=C(c2ccccc2F)Sc2ccccc2-n2cccc21 | 38 | 38
COc1ccc(C2=C(OC(=O)c3ccncc3)c3cccn3-c3ccccc3S2)cc1 | 100000 | –
COc1ccc(C2=C(OC(=O)c3cccnc3)c3cccn3-c3ccccc3S2)cc1 | 100000 | –
COc1ccc(C2=C(OC(C)=O)c3cccn3-c3cccc(Cl)c3S2)cc1 | 20.4 | –
CCCC(=O)OC1=C(c2ccccc2)Sc2ccccc2-n2cccc21 | 21.4 | –
CC(=O)OC1=C(c2ccccc2)Sc2c(Cl)cccc2-n2cccc21 | 7.59 | –
CN(C)C(=O)OC1=C(c2ccccc2)Sc2ccccc2-n2cccc21 | 9.12 | –
COc1ccc(C2=C(OC(=O)c3cc(OC)c(OC)c(OC)c3)c3cccn3-c3ccccc3S2)cc1 | 100000 | –
COc1ccc(C2=C(OC(=O)c3cc(OC)c(OC)c(OC)c3)c3cccn3-c3cc(Cl)ccc3S2)cc1 | 100000 | –
CCC(=O)OC1=C(c2ccccc2)Sc2ccccc2-n2cccc21 | 66.1 | –
CC(=O)OC1=C(c2ccccc2)Sc2cc(C)ccc2-n2cccc21 | 112 | 112
CC(=O)OC1=C(c2ccccc2)Sc2ccc(C)cc2-n2cccc21 | 676 | 675
O=C1c2cccn2-c2ccccc2S(=O)(=O)C1c1ccccc1 (stereo not given) | 100000 | –
CCC(=O)OC1=C(c2ccc(OC)cc2)Sc2ccccc2-n2cccc21 | 29.5 | –
CC(=O)OC1=C(c2ccccc2)Sc2ccccc2-n2cccc21 | 19.5 | –
COc1ccc(C2=C(OC(=O)N(C)C)c3cccn3-c3ccccc3S2)cc1 | 9.12 | –
CC(=O)OC1=C(c2ccc(F)cc2)Sc2ccccc2-n2cccc21 | 28.2 | 28
COc1ccc(C2=C(OC(C)=O)c3cccn3-c3ccccc3S2(=O)=O)cc1 | 631 | –
CCCC(=O)OC1=C(c2ccc(OC)cc2)Sc2ccccc2-n2cccc21 | 27.5 | –
COc1ccc(C2=C(OC(=O)N(C)C)c3cccn3-c3cc(C(F)(F)F)ccc3S2)cc1 | 295 | –
COc1ccc(C2=C(OC(=O)N(C)C)c3cccn3-c3cc(Cl)ccc3S2)cc1 | 166 | –
CS(=O)(=O)OC1=C(c2ccccc2)Sc2ccccc2-n2cccc21 | 57.5 | –
CCCCCC(=O)OC1=C(c2ccccc2)Sc2ccccc2-n2cccc21 | 23.4 | –
COc1ccc(C2C(=O)c3cccn3-c3ccccc3[S+]2[O-])cc1 (stereo not given) | 22900 | –
